Species on record: Homo sapiens
Experiment: Selectivity index, ratio of MEC for agonist activity at human TLR8 expressed in HEK293 cells to MEC for agonist activity at human TLR7 expressed in HEK293 cells as
Assay type: cell-based
Summary of the method: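 Ratio of TLR8 to TLR7 LEC from HEK293 NFκB-luciferase reporter assays. Cells were transiently transfected with TLR7 or TLR8 construct plus NFκB-luc and treated with compound for 6 h at 37°C. LEC is the lowest concentration with signal at least two-fold above the assay SD, from quadruplicate dose-response curves.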

CCCCOc1nc(N)c2c(n1)N(Cc1cccc(CN3CCCC3)c1)CC(=O)N2
Ratio: 30

From ChEMBL document CHEMBL4184225, “Discovery of selective 2,4-diaminoquinazoline toll-like receptor 7 (TLR 7) agonists” (Bioorg Med Chem Lett, 2018)
